Measured values published in ChEMBL document CHEMBL1142730, “Design of HIV-1 protease inhibitors active on multidrug-resistant virus” (J Med Chem, 2005).
≈ marks a conversion by molar mass, not a printed value.

Key:
[1] = Maximum plasma concentration value in wistar rat was determined at a dosage of 20 mg/kg; type: ADME, organism-based; parameters: dose 20 mg/kg
In short: (§1)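 Wistar rats, single-dose study at 20 mg/kg, compound formulated in PEG400. Plasma Cmax, Tmax, t1/2 and AUC determined.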

[2] = test system: Human immunodeficiency virus 1; test: Protease inhibitory activity against HIV-1 GSS004421 mutant strain was determined; type: functional, organism-based
[3] = test system: Human immunodeficiency virus 1; test: Protease inhibitory activity against HIV-1 r13025 mutant strain was determined; type: functional, organism-based
Caco-2 [4] = test: In vitro increase in apparent permeability from basolateral to apical was determined in Caco-2 (human colon carcinoma) cells; type: functional, cell-based
In short: (§2)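 Caco-2 monolayer apparent permeability measured apical-to-basolateral and basolateral-to-apical; reported as Papp in cm/s (×10⁶).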

[5] = In vivo half life value in wistar rat was determined at a dosage of 20 mg/kg; type: ADME, organism-based; parameters: dose 20 mg/kg; in short: as §1
[6] = test system: Human immunodeficiency virus 1; test: Protease inhibitory activity against HIV-1 r13034 mutant strain was determined; type: functional, organism-based
[7] = test system: Human immunodeficiency virus 1; test: Toxicity value against wild type HIV-1 IIIB was determined; type: functional
In short: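 MT4 cells (150 000 cells/mL) mock-infected, run in parallel with HIV-infected cultures over an identical compound concentration range. Incubated 3 days at 37 °C, 5% CO₂. Reduced expression of the […] GFP reporter serves as the toxicity marker.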

Rattus norvegicus = species on record: Rattus norvegicus; test: In vitro metabolic stability value after 30 min of incubation with liver microsomes of rat was determined; type: functional; details: Microsome
In short: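 Compound at 10 µM incubated at 37 °C with dog, human or rat liver microsomes. Residual parent compound quantified directly by LC-MS. Value is percent parent remaining after 30 min.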

[8] = In vivo area under the concentration time curve value in wistar rat was determined at a dosage of 20 mg/kg; type: ADME, organism-based; parameters: dose 20 mg/kg; in short: as §1
[9] = test system: Human immunodeficiency virus 1; test: Protease inhibitory activity against wild type HIV-1 IIIB was determined; type: functional, organism-based
[10] = In vivo time to reach maximum plasma concentration value in wistar rat was determined at a dosage of 20 mg/kg; type: ADME, organism-based; parameters: dose 20 mg/kg; in short: as §1
Caco-2 [11] = test: In vitro increase in apparent permeability from apical to basolateral was determined in Caco-2 (human colon carcinoma) cells; type: functional, cell-based; in short: as §2
[12] = test system: Human immunodeficiency virus 1; test: Protease inhibitory activity against HIV-1 r13363 mutant strain was determined; type: functional, organism-based
[13] = In vitro solubility at was determined; pH=5; type: ADME
In short: (§3)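 Aqueous solubility measured at pH 5 and pH 7, expressed in […].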

[14] = In vivo time to reach maximum plasma concentration value in dog was determined at a dosage of 20 mg/kg; type: ADME, organism-based, Canis lupus familiaris; parameters: dose 20 mg/kg
In short: (§4)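 Oral dosing in dog at 20 mg/kg, coadministered with ritonavir. Compound given as a solution in PEG400 or in 40% w/v hydroxypropyl-β-cyclodextrin with 2% citric acid. Plasma Cmax, Tmax, t1/2 and AUC determined.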

[15] = In vivo half life value in dog was determined at a dosage of 20 mg/kg; type: ADME, organism-based, Canis lupus familiaris; parameters: dose 20 mg/kg; in short: as §4
[16] = In vitro solubility at was determined; pH=7; type: ADME; in short: as §3
[17] = In vivo area under the concentration time curve value in dog was determined at a dosage of 20 mg/kg; type: ADME, organism-based, Canis lupus familiaris; parameters: dose 20 mg/kg; in short: as §4
[18] = Maximum plasma concentration value in dog was determined at a dosage of 20 mg/kg; type: ADME, organism-based, Canis lupus familiaris; parameters: dose 20 mg/kg; in short: as §4
[19] = biological target: T1, Human immunodeficiency virus type 1 protease (Human immunodeficiency virus 1, UniProt Q72874); test: (§5) Binding affinity against HIV-1 protease
[20] = biological target: T1, Human immunodeficiency virus type 1 protease; test: as §5; remark: listed apart in the source
In short: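 Isothermal titration calorimetry by displacement: the protease was pre-titrated with acetylpepstatin (300 µM) as the weaker binder, then the inhibitor (125 or 200 µM in the syringe) was injected to saturation into protease (9–21 µM). Buffer was 10 mM sodium acetate pH 5.0, 2% DMSO, 2 mM TCEP. Heats of dilution were subtracted, and each run was done at least twice.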

SMILES	Cmax [1] [ng/mL]	pEC50 [2]	pEC50 [3]	Papp (Caco-2 [4]) [×10⁻⁶ cm/s]	pEC50 [6]	pCC50 [7]	Metabolic stability (Rattus norvegicus) [%]	AUC [8] [ng·h/mL]	EC50 [9] [nM]	Tmax [10] [h]	Papp (Caco-2 [11]) [×10⁻⁶ cm/s]	pEC50 [12]	solubility [13] [µg/mL]	Tmax [14] [h]	half-life [15] [h]	solubility [16] [µg/mL]	AUC [17] [ng·h/mL]	Cmax [18] [ng/mL]	Kd [20] [nM]	also measured
CC(C)CN(C[C@@H](O)[C@H](Cc1ccccc1)NC(=O)O[C@H]1CO[C@H]2OCC[C@H]21)S(=O)(=O)c1ccc2nc(N)oc2c1	260	8.06	8.21	23.8	8.19	< 4.49	90	448	11.7	1	3.8	7.6	–	–	–	–	–	–	–	half-life [5]: 1.6 h
CC(C)CN(C[C@@H](O)[C@H](Cc1ccccc1)NC(=O)O[C@H]1CO[C@H]2OCC[C@H]21)S(=O)(=O)c1ccc2nc(N(C)CCCN(C)C)sc2c1	–	6.71	6.95	8.5	7.32	4.68	47	–	14.8	–	2	6.08	1640 (≈ 2330 µM)	1	2.9	1180 (≈ 1680 µM)	6590	1680	–	–
CC(C)CN(CC(O)C(Cc1ccccc1)NC(=O)OC1CCOC1)S(=O)(=O)c1ccc(N)cc1 (centres undefined)	–	–	–	–	–	–	–	–	–	–	–	–	–	–	–	–	–	–	–	Kd [19]: 0.4 nM
CC(C)CN(C[C@@H](O)[C@H](Cc1ccccc1)NC(=O)O[C@H]1CO[C@H]2OCC[C@H]21)S(=O)(=O)c1ccc2nc(NCCN3CCCC3)sc2c1	–	7.86	7.88	21.7	7.91	< 4.49	56	–	11	–	3.5	7.49	90 (≈ 128 µM)	0.5	1.66	< 10	6050	1970	0.0637	–
CNc1nc2ccc(S(=O)(=O)N(CC(C)C)C[C@@H](O)[C@H](Cc3ccccc3)NC(=O)O[C@H]3CO[C@H]4OCC[C@H]43)cc2o1	927	8.07	8.13	24	8.61	< 4.49	70	1200	2	1.4	17.6	7.5	10 (≈ 16.6 µM)	2	0.9	< 10	2030	986	0.9	–
